Measurements as given in ChEMBL document CHEMBL1146386, “Design, synthesis, and preliminary in vitro and in silico antiviral activity of [4,7]phenantrolines and 1-oxo-1,4-dihydro-[4,7]phenantrolines against single-stranded positive-sense RNA genome viruses” (Bioorg Med Chem, 2007).
The source made the active and inactive calls. No cut-off for these calls is given here.

Legend:
Enterovirus C = experiment: Antiviral activity against Poliovirus Sb1 in Vero 76 cells after 2 days by plaque reduction assay; type: functional, organism-based; conditions: 48 h
Method in brief: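 Vero 76 monolayers (2×10^5 cells/well, grown overnight) infected with Sabin strain at 50-100 PFU/well. Unabsorbed virus removed, then DMEM with 1% inactivated FCS and 0.75% methyl cellulose added, with or without serial compound dilutions (100 mM DMSO stock diluted in medium). Held 2 days at 37 °C, then fixed and stained with ethanol/crystal violet and plaques counted. EC50 (50% plaque reduction) by linear regression; mean of three determinations.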

[1] = system: Vesicular stomatitis virus; experiment: Antiviral activity against VSV; type: functional, organism-based
[2] = system: Respiratory syncytial virus; experiment: Antiviral activity against RSV; type: functional, organism-based
[3] = Cytotoxicity against MDBK cells after 48 to 120 hrs by MTT method; type: cell-based, Bos taurus; conditions: cattle
Method in brief: (§1)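 Cells placed in maintenance medium at initial 1×10^6 (BHK) or 6×10^5 (MDBK) cells/mL, with or without serial compound dilutions, run in parallel with antiviral tests. Viability by MTT after 48–120 h at 37 °C, humidified 5% CO2; CC50 = concentration reducing mock-infected cell viability by 50%; mean of three determinations.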

[4] = system: Bovine viral diarrhea virus 1; experiment: Antiviral activity against BVDV in MDBK cells assessed as inhibition of virus-induced cytopathogenicity after 2 to 3 days by MTT method; type: functional, organism-based; conditions: Bovine viral diarrhea virus isolates and strains
Method in brief: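 MDBK cells seeded 2.5×10^4 cells/well, grown overnight to confluence at 37 °C, 5% CO2; infected at moi 0.01 in serum-free medium; after 1 h, MEM Earle's with 1% inactivated FCS ± serial compound dilutions (DMSO stock diluted in medium) added. Viability read by MTT after 2-3 days at 37 °C; EC50 = 50% protection from cytopathogenicity; mean of three determinations.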

[5] = Cytotoxicity against BHK1 cells after 48 to 120 hrs by MTT method; type: cell-based, Mesocricetus auratus; conditions: hamster; method in brief: as §1
Yellow fever virus = experiment: Antiviral activity against YFV in BHK1 cells assessed as inhibition of virus-induced cytopathogenicity after 2 to 3 days by MTT method; type: functional, organism-based
[6] = Cytotoxicity against Vero 76 cells after 48 to 120 hrs by MTT method; type: cell-based; conditions: chlorocebus sabaeus
Coxsackievirus B2 = experiment: Antiviral activity against CVB2 in Vero 76 cells after 3 days by plaque reduction assay; type: functional, organism-based; conditions: Enterovirus B, 72 h
Method in brief: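 Vero 76 cells seeded 2×10^5 cells/well, confluent overnight; infected to give 50-100 PFU/well; unadsorbed virus removed, then DMEM with 1% inactivated FCS and 0.75% methyl cellulose ± serial dilutions added. After 3 days at 37 °C, fixed and stained with 50% ethanol/0.8% crystal violet in PBS; plaques counted; EC50 by linear regression.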

[7] = Cytotoxicity against human MT4 cells after 96 hrs by MTT method; type: cell-based
Method in brief: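 Exponentially growing MT-4 cells (CD4+ T-cells carrying integrated HTLV-1) seeded at 1×10^5 cells/mL in RPMI-1640 with 10% FCS, penicillin and streptomycin, with or without serial compound dilutions; 96 h at 37 °C, humidified 5% CO2. Viability by MTT; value = concentration reducing proliferation by 50%, untreated controls undergoing at least three rounds of multiplication.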

[8] = system: Human immunodeficiency virus 1; experiment: Antiviral activity against HIV1 in MT4 cells by plaque reduction assay; type: functional, organism-based; conditions: Human immunodeficiency virus 1, MT4
Reovirus sp. = experiment: Antiviral activity against Reovirus; type: functional, organism-based

For `c1cnc2ccc3ncccc3c2c1`, the EC50 (Enterovirus C) was > 80 µM, the Activity [1] was “inactive” and the Activity [2] was “inactive”. The CC50 [3] was > 100 µM, the EC50 [4] was 17 µM and the CC50 [5] was > 100 µM. The EC50 (Yellow fever virus) was > 100 µM, the CC50 [6] was 80 µM and the EC50 (Coxsackievirus B2) was > 80 µM. For the same compound, the CC50 at 96 h [7] was 61 µM, the EC50 [8] was > 61 µM and the Activity (Reovirus sp.) was “inactive”.

With `CCOC(=O)c1c[nH]c2c(Cl)c(Cl)c3ncccc3c2c1=O` the EC50 (Enterovirus C) was > 90 µM, the Activity [1] was “inactive” and the Activity [2] was “inactive”. For the same compound, the CC50 [3] was > 100 µM, the EC50 [4] was 35 µM and the CC50 [5] was 25 µM. The EC50 (Yellow fever virus) was > 25 µM, the CC50 [6] was 90 µM and the EC50 (Coxsackievirus B2) was > 90 µM. The CC50 at 96 h [7] was 32 µM, the EC50 [8] was > 32 µM and the Activity (Reovirus sp.) was “inactive”.

For `Clc1c(Cl)c2ncccc2c2cccnc12`, the EC50 (Enterovirus C) was 6 µM, the Activity [1] was “inactive” and the Activity [2] was “inactive”. The CC50 [3] was > 100 µM, the EC50 [4] was 16 µM and the CC50 [5] was > 100 µM. The EC50 (Yellow fever virus) was > 100 µM, the CC50 [6] was 25 µM and the EC50 (Coxsackievirus B2) was 11 µM. For the same compound, the CC50 at 96 h [7] was 24 µM, the EC50 [8] was > 24 µM and the Activity (Reovirus sp.) was “inactive”.

In the case of `Clc1c(Cl)c2nccc(Cl)c2c2cccnc12`, the EC50 (Enterovirus C) is reported as > 100 µM, the Activity [1] is reported as “inactive” and the Activity [2] is reported as “inactive”. The CC50 [3] was 54 µM, the EC50 [4] was > 54 µM and the CC50 [5] was > 100 µM. The EC50 (Yellow fever virus) was > 100 µM, the CC50 [6] was > 100 µM and the EC50 (Coxsackievirus B2) was > 100 µM. The CC50 at 96 h [7] was 6.4 µM, the EC50 [8] was > 6.4 µM and the Activity (Reovirus sp.) was “inactive”.

For `O=c1cc[nH]c2c(Cl)c(Cl)c3ncccc3c12`, the EC50 (Enterovirus C) was > 80 µM, the Activity [1] was “inactive” and the Activity [2] was “inactive”. For the same compound, the CC50 [3] was > 100 µM, the EC50 [4] was 16 µM and the CC50 [5] was > 100 µM. For the same compound, the EC50 (Yellow fever virus) was > 100 µM, the CC50 [6] was 80 µM and the EC50 (Coxsackievirus B2) was > 80 µM. For the same compound, the CC50 at 96 h [7] was 47 µM, the EC50 [8] was > 47 µM and the Activity (Reovirus sp.) was “inactive”.

With `O=C(O)c1c[nH]c2c(Cl)c(Cl)c3ncccc3c2c1=O` the EC50 (Enterovirus C) was 85 µM, the Activity [1] was “inactive” and the Activity [2] was “inactive”. For the same compound, the CC50 [3] was > 100 µM, the EC50 [4] was > 100 µM and the CC50 [5] was 23 µM. For the same compound, the EC50 (Yellow fever virus) was > 23 µM, the CC50 [6] was 100 µM and the EC50 (Coxsackievirus B2) was > 100 µM. For the same compound, the CC50 at 96 h [7] was > 100 µM, the EC50 [8] was > 100 µM and the Activity (Reovirus sp.) was “inactive”.

With `Nc1ccnc2c(Cl)c(Cl)c3ncccc3c12` the EC50 (Enterovirus C) was 14 µM, the Activity [1] was “inactive” and the Activity [2] was “inactive”. For the same compound, the CC50 [3] was 24 µM, the EC50 [4] was ≥ 24 µM and the CC50 [5] was 11 µM. For the same compound, the EC50 (Yellow fever virus) was > 11 µM, the CC50 [6] was 40 µM and the EC50 (Coxsackievirus B2) was 2 µM. The CC50 at 96 h [7] was 7.2 µM, the EC50 [8] was > 7.2 µM and the Activity (Reovirus sp.) was “inactive”.

For `CCOc1ccnc2ccc3ncccc3c12`, the EC50 (Enterovirus C) was 17 µM, the Activity [1] was “inactive” and the Activity [2] was “inactive”. It also gave a CC50 [3] of 64 µM, an EC50 [4] of 6 µM and a CC50 [5] of 35 µM. The EC50 (Yellow fever virus) was > 35 µM, the CC50 [6] was 80 µM and the EC50 (Coxsackievirus B2) was 5 µM. For the same compound, the CC50 at 96 h [7] was 56 µM, the EC50 [8] was > 56 µM and the Activity (Reovirus sp.) was “inactive”.

With `CC(=O)Nc1ccnc2c(Cl)c(Cl)c3ncccc3c12` the EC50 (Enterovirus C) was 21 µM, the Activity [1] was “inactive” and the Activity [2] was “inactive”. The CC50 [3] was 32 µM, the EC50 [4] was 22 µM and the CC50 [5] was 18 µM. The EC50 (Yellow fever virus) was > 18 µM, the CC50 [6] was 50 µM and the EC50 (Coxsackievirus B2) was 2 µM. The CC50 at 96 h [7] was 13 µM, the EC50 [8] was > 13 µM and the Activity (Reovirus sp.) was “inactive”.

With `CCOc1ccnc2c(Cl)c(Cl)c3ncccc3c12` the EC50 (Enterovirus C) was 11 µM, the Activity [1] was “inactive” and the Activity [2] was “inactive”. It also gave a CC50 [3] of 64 µM, an EC50 [4] of 25 µM and a CC50 [5] of 25 µM. The EC50 (Yellow fever virus) was > 25 µM, the CC50 [6] was 75 µM and the EC50 (Coxsackievirus B2) was 2 µM. For the same compound, the CC50 at 96 h [7] was > 100 µM, the EC50 [8] was > 100 µM and the Activity (Reovirus sp.) was “inactive”.

In the case of `O=c1cc[nH]c2ccc3ncccc3c12`, the EC50 (Enterovirus C) is reported as > 100 µM, the Activity [1] is reported as “inactive” and the Activity [2] is reported as “inactive”. For the same compound, the CC50 [3] was > 100 µM, the EC50 [4] was 95 µM and the CC50 [5] was 66 µM. For the same compound, the EC50 (Yellow fever virus) was > 66 µM, the CC50 [6] was > 100 µM and the EC50 (Coxsackievirus B2) was > 100 µM. The CC50 at 96 h [7] was > 100 µM, the EC50 [8] was > 100 µM and the Activity (Reovirus sp.) was “inactive”.

For `Nc1ccnc2ccc3ncccc3c12`, the EC50 (Enterovirus C) was > 90 µM, the Activity [1] was “inactive” and the Activity [2] was “inactive”. For the same compound, the CC50 [3] was 63 µM, the EC50 [4] was 9 µM and the CC50 [5] was > 100 µM. For the same compound, the EC50 (Yellow fever virus) was > 100 µM, the CC50 [6] was 90 µM and the EC50 (Coxsackievirus B2) was > 90 µM. The CC50 at 96 h [7] was 50 µM, the EC50 [8] was > 50 µM and the Activity (Reovirus sp.) was “inactive”.
